In article PMC5152578 (Molecular oncology, 2016):

Tests used:
[1] = tested on: MDA-MB-231 (ER−, PR−, HER2−) cells; test: MTT cell viability assay, MDA-MB-231 cells; format: cell-based, human; conditions: read-out: 50% inhibitory concentration (IC50), MDA-MB-231, Table 3, 24 h, breast
Summary of the method: (§1)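 Normal or cancer cells seeded at 2 × 10^3–1 × 10^4 per well in 96-well plates and allowed to settle overnight. Exposed to test compounds for 24 h, with paclitaxel run in parallel as reference. Growth read by MTT, OD570. Viability (%) = treated OD570 / vehicle OD570 × 100, with 0.5% DMSO vehicle set as 100%. IC50 derived from viability data.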

[2] = tested on: colon cancer cell line HCT-116; test: MTT cell viability assay, HCT-116 cells; format: cell-based; conditions: read-out: 50% inhibitory concentration (IC50), HCT-116, 24 h
Summary of the method: as §1

PC3 cells (prostate) = test: MTT cell viability assay, PC3 cells; format: cell-based; conditions: read-out: 50% inhibitory concentration (IC50), PC3, 24 h
Summary of the method: as §1

[3] = tested on: stomach cancer cell line KATO III; test: MTT cell viability assay, KATO III cells; format: cell-based; conditions: read-out: 50% inhibitory concentration (IC50), KATO III, 24 h
Summary of the method: as §1

[4] = tested on: TS/A (ER+, HER2−) murine mammary cancer cell line; test: MTT cell viability assay, TS/A cells; format: cell-based; conditions: read-out: 50% inhibitory concentration (IC50), TS/A (mouse), Table 3, 24 h, breast
Summary of the method: as §1

lymphoma line U937 = test: MTT cell viability assay, U937 cells; format: cell-based; conditions: read-out: 50% inhibitory concentration (IC50), U937, 24 h
Summary of the method: as §1

[5] = tested on: brain cancer cell line U-87MG; test: MTT cell viability assay, U-87MG cells; format: cell-based; conditions: read-out: 50% inhibitory concentration (IC50), U-87MG, 24 h
Summary of the method: as §1

[6] = tested on: neuroepithelioma line SK-N-MC; test: MTT cell viability assay, SK-N-MC cells; format: cell-based; conditions: read-out: 50% inhibitory concentration (IC50), SK-N-MC, 24 h
Summary of the method: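 Cells (2 × 10^3–1 × 10^4 per well) seeded overnight in 96-well plates, then exposed to test compound for 24 h. Growth read by MTT colorimetric assay at OD570. Viability expressed as treated OD570 over vehicle (0.5% DMSO) OD570 × 100, with vehicle set to 100% viable. IC50 taken as the concentration giving 50% inhibition of viability.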

[7] = tested on: lung cancer cell line PC6; test: MTT cell viability assay, PC6 cells; format: cell-based; conditions: read-out: 50% inhibitory concentration (IC50), PC6, 24 h
Summary of the method: as §1

B16–F10 cells (skin) = test: MTT cell viability assay, B16–F10 cells; format: cell-based; conditions: read-out: 50% inhibitory concentration (IC50), B16–F10 (mouse), 24 h
Summary of the method: as §1

[8] = tested on: kidney cancer cell line A498; test: MTT cell viability assay, A498 cells; format: cell-based; conditions: read-out: 50% inhibitory concentration (IC50), A498, 24 h
Summary of the method: as §1

[9] = tested on: uterus cancer cell line NES-SA; test: MTT cell viability assay, NES-SA cells; format: cell-based; conditions: read-out: 50% inhibitory concentration (IC50), NES-SA, 24 h
Summary of the method: as §1

MDA-MB-231 cells [10] = test: Boyden chamber migration assay; format: cell-based, human; conditions: 24 h, vs vehicle; for reduction of cell migration, low concentration: DET 2.5 μM, DETD-35 1.25 μM, PTX 2.5 μM
Summary of the method: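 Boyden inserts, 6.5 mm diameter, no coating. 5 × 10^4 MDA-MB-231 cells per insert in DMEM with 0.1% FBS. The lower well held 10% FBS chemoattractant with 0.5% DMSO vehicle or test compounds at two concentrations. Incubation 24 h, 37 °C, 5% CO2. Non-migrated cells removed by swab; migrated cells fixed, DAPI-stained (1 μg/mL) and counted in three fields at 20× by fluorescence microscopy. Three independent experiments, mean ± SEM, one-way ANOVA.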

MDA-MB-231 cells [11] = test: Cell cycle analysis by flow cytometry; format: cell-based, human; conditions: for apoptotic sub-G1 DNA content / G0/G1 phase DNA content: 48 h at IC50 (DET 14 μM, DETD-35 3.8 μM, PTX 60 μM); for apoptotic sub-G1 DNA content: vehicle 1.3%; for G0/G1 phase DNA content: vehicle 51.5%; for cell-cycle arrest: treatment at IC50, time course
Summary of the method: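 MDA-MB-231 cells, 5 × 10^4 per well in 6-well plates, held 24 h in DMEM with 0.5% FBS. Medium then switched to 10% FBS with test compounds for 48 h, or for indicated times. Adherent and floating cells pooled, PBS-washed and fixed in ice-cold 70% ethanol overnight at 4 °C. Stained with 20 μg/mL RNase, Triton X-100 and 20 μg/mL propidium iodide for 30 min, dark, room temperature. Phase fractions (sub-G1, G0/G1, S, G2/M) taken from flow cytometric DNA histograms; three independent experiments.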

MDA-MB-231 cells [12] = test: Western blot analysis of protein markers; format: cell-based, human; conditions: for PARP (full-length and cleaved) expression: 48-h treatment
Summary of the method: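 Total cellular protein from treated MDA-MB-231 cells, quantified by Bradford assay. Resolved on 4%–20% gradient SDS-PAGE and immunoblotted for PARP (full-length and cleaved), PN-1, Slug, vimentin, VEGF, E-cadherin, Snail, ZO-1 and ZEB-1, with actin as loading control. HRP secondary antibodies and enhanced chemiluminescence on film. Bands quantified by densitometry and normalised to actin.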

[13] = tested on: MDA-MB-231 tumor cells in SCID mice; test: Lung metastatic animal model of TNBC; format: in vivo, mouse; conditions: post-treatment, 5 mg/kg i.p. every three days (21 doses), day 71
Summary of the method: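 Seventy female SCID mice, 5 weeks old, randomised into 7 groups. MDA-MB-231 cells (1 × 10^6) injected i.v. on day 0. One group received 10 mg/kg every two days for three doses before cell injection. Tumor and sham controls received 5% DMSO. Mice killed on day 71; lung colonies counted, body weight and organ index recorded; one-way ANOVA.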

MDA-MB-231 cells [14] = test: Boyden chamber; format: cell-based, human; conditions: 24 h, Matrigel
Summary of the method: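 Filters (8 μm) pre-coated with Matrigel (30 μg per filter) and held 2 h at 37 °C. MDA-MB-231 cells were seeded in the upper chamber at 5 × 10^4 per insert in DMEM with 0.1% FBS. The lower well held 10% FBS chemoattractant plus 0.5% DMSO vehicle or test compounds, two concentrations each. Incubation 24 h, 37 °C, 5% CO2. Cells on the upper surface were scraped off; invaded cells fixed, DAPI-stained (1 μg/mL) and counted in three 20× fields. Three independent experiments, mean ± SEM, one-way ANOVA.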

[15] = tested on: lung tissues of MDA-MB-231 xenograft SCID mice; test: Immunohistochemistry of lung tissues; format: in vivo, mouse; conditions: lung tissue
Summary of the method: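 Lungs from the metastasis model were fixed in 10% buffered formalin, paraffin-embedded and cut at 4 μm. Sections stained with H&E and immunostained with rabbit antibodies to VEGF, Ki-67, COX-2 and caspase 3. Staining levels quantified by image analysis and compared with sham and tumor control groups.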

MDA-MB-231 cells [16] = test: Compound-drug combination assay; format: cell-based, human; conditions: MTT, 24 h
Summary of the method: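 MDA-MB-231 cells seeded at 1.5 × 10^3–5 × 10^3 per well in 96-well plates. Treated 24 h with each agent alone to derive IC40 by MTT. Then treated with the test compound (0–4 μM) combined with paclitaxel (0–100 nM) and read by MTT. Interaction assessed by classic isobologram and the Chou-Talalay method. Combination index plotted against fraction affected: CI <1 synergy, =1 additive, >1 antagonism.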

[17] = DET 4 μM, DETD-35 2.5 μM, PTX 4 μM

Row | Compound | IC50 [1] [µM] | IC50 [2] [µM] | IC50 (PC3 cells (prostate)) [µM] | IC50 [3] [µM] | IC50 [4] [µM] | IC50 (lymphoma line U937) [µM] | IC50 [5] [µM] | IC50 [6] [µM] | IC50 [7] [µM] | IC50 (B16–F10 cells (skin)) [µM] | IC50 [8] [µM] | IC50 [9] [µM] | reduction of cell migration, low concentration (MDA-MB-231 cells [10]) [%] | apoptotic sub-G1 DNA content (MDA-MB-231 cells [11]) [%] | G0/G1 phase DNA content (MDA-MB-231 cells [11]) [%] | cell-cycle arrest (MDA-MB-231 cells [11]) | expressions of VEGF and protease nexin-1 (PN-1) (MDA-MB-231 cells [12]) | vimentin expression (MDA-MB-231 cells [12]) | PARP (full-length and cleaved) expression (MDA-MB-231 cells [12]) | also measured
1 | Cinnamate [compound 28] | 4 | 0.11 | 4.5 | 0.42 | 1.8 | 0.18 | 0.35 | 0.32 | 0.17 | 3.9 | 1.11 | 0.42 |  |  |  |  |  |  |  | 
2 | C=C(C)C(=O)O[C@H]1CC2=C[C@@H](C/C(C)=C/[C@H]3OC(=O)C(=C)[C@H]13)OC2=O [compound 1, deoxyelephantopin, reference compound] | 14 | 0.28 | 12.8 | 1.47 | 2.6 | 0.48 | 1 | 0.51 | 0.4 | 6 | 2.82 | 0.9 | 16 | 19.3 | 36.2 | did not show any cell-cycle arrest at specific stages | downregulated | did not regulate | induced significant cleavage in PARP | ZEB-1 expression level (MDA-MB-231 cells [12]; at 48 h): 49%
3 | CC(=O)O[C@H]1C(=O)[C@@]2(C)[C@H]([C@H](OC(=O)c3ccccc3)[C@]3(O)C[C@H](OC(=O)[C@H](O)[C@@H](NC(=O)c4ccccc4)c4ccccc4)C(C)=C1C3(C)C)[C@]1(OC(C)=O)CO[C@@H]1C[C@@H]2O [PTX, paclitaxel] |  |  |  |  |  |  |  |  |  |  |  |  | 87 | 66.8 | 11.2 | typical time-dependent G2/M arrest | downregulated | time-dependently downregulated | reduced the expression of full-length PARP | reduction of lung tumor foci [13]: 62%; reduction of cell migration, high concentration (MDA-MB-231 cells [10]; [17]): 88%; inhibition of cell invasion, low concentration (MDA-MB-231 cells [14]; DET 2.5 μM, DETD-35 1.25 μM, PTX 2.5 μM): 85%; inhibition of cell invasion, high concentration (MDA-MB-231 cells [14]; [17]): 90%; expression of apoptotic marker caspase 3 [15]: increased expression; IC40 on MDA-MB-231 cells (MDA-MB-231 cells [16]): 0.0238 µM
